# In ChEMBL document CHEMBL1146376, “Antiviral activity of berberine and related compounds against human cytomegalovirus” (Bioorg Med Chem Lett, 2007):
# Active and inactive are the calls of the source. The rule behind the calls is not given here.
# What was measured:
# [1] = Selectivity index, ratio of CC50 for MRC5 cells to IC50 for HCMV; assay type: functional
# Method in brief: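 Ratio of CC50 (50% cytotoxic concentration in MRC-5 cells) to IC50 from the HCMV plaque yield reduction assay in MRC-5 cells. Values are means of three experiments.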
# [2] = test system: Human betaherpesvirus 5; assay: Antiviral activity against HCMV in MRC5 cells by plaque reduction assay; assay type: functional, organism-based; conditions: Human betaherpesvirus 5, MRC5
# Method in brief: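 HCMV plaque yield reduction assay in MRC-5 cells. IC50 is the 50% inhibitory concentration. Values are means of three experiments.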
# [3] = test system: MRC5; assay: (§1) Cytotoxicity against MRC5 cells; assay type: cell-based, Homo sapiens; conditions: Homo sapiens, MRC5
# [4] = as §1; assay type: cell-based, Homo sapiens; conditions: human, MRC5 cells
# [5] = test system: Human betaherpesvirus 5; assay: Inhibition of HCMV adsorption to MRC5 cells at 0.2 to 2 uM by infectious centre assay; assay type: functional, organism-based
# Method in brief: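 Infectious centre assay for adsorption: HCMV (1 PFU/cell), MRC-5 cell suspension (1 · 10^5 cells/mL) and compound (final 0.2, 0.5, 1, 2) were chilled on ice 2 h, then mixed and held 1 h at 4 C. Cells were washed with ice-cold PBS to remove unbound virus and compound. Pellets were diluted 100- or 1000-fold and plated onto MRC-5 monolayers for plaque counting.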
# [6] = test system: Human betaherpesvirus 5; assay: Inhibition of HCMV proliferation in MRC5 cells after 24 hrs post-infection at 10 uM by plaque assay; assay type: functional, organism-based
# Method in brief: (§2)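 Time-of-addition: MRC-5 cultures were infected at 0.5 PFU/cell, and compound (10 µM) was added at set times from 0 to 120 h post-infection. Virus titre was measured by plaque assay at 168 h post-infection and expressed as percent of control plaque numbers. Values are means of duplicate assays.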
# [7] = test system: Human betaherpesvirus 5; assay: Inhibition of HCMV proliferation in MRC5 cells after 54 hrs post-infection at 10 uM by plaque assay; assay type: functional, organism-based; method in brief: as §2
# [8] = test system: Human betaherpesvirus 5; assay: Inhibition of HCMV penetration to MRC5 cells at 0.2 to 2 uM; assay type: functional, organism-based
# Method in brief: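 HCMV (about 100 PFU/well) was bound to pre-chilled MRC-5 monolayers for 1 h at 4 C, then washed three times with ice-cold PBS. Cells were shifted to 37 C in medium with compound (final 0.2, 0.5, 1 or 2). At 0, 0.5, 1, 2, 3, 6 and 10 h, unpenetrated virus was inactivated with 40 mM citrate buffer pH 3.0 for 1 min. Plaques were counted under 0.5% methylcellulose overlay.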
SMILES,Ratio CC50/IC50 [1],IC50 [2] [µM],IC50 [3] [µM],CC50 [4] [µM],Activity [5],Activity [6],Activity [7],Activity [8]
COc1ccc2c(c1OC)C(C#N)N1CCc3cc4c(cc3C1=C2)OCO4 (stereo not given),18,0.88,16,–,–,–,–,–
COc1cc(OC)c2c(c1)OC(c1ccc(OC)c(OC)c1)C(OC)C2 (stereo not given),4,17,–,68,–,–,–,–
COc1cc(OC)c2c(c1)OC(c1ccc(OC)c(OC)c1)C(O)C2 (stereo not given),<1,> 200,–,190,–,–,–,–
COc1ccc(C2CC(=O)c3c(OC)cc(O)cc3O2)cc1 (stereo not given),0.13,92,–,12,–,–,–,–
COc1ccc2c(c1OC)C(C(Cl)(Cl)Cl)N1CCc3cc4c(cc3C1=C2)OCO4 (stereo not given),16,0.52,–,8.4,–,–,–,–
COc1cc(C[C@H]2C(=O)OC[C@@H]2Cc2ccc(OC)c(OC)c2)ccc1O [ARCTIGENIN],36,2.1,–,76,–,–,–,–
COc1ccc(C[C@H]2COC(=O)[C@@H]2Cc2ccc(O[C@@H]3O[C@H](CO)[C@@H](O)[C@H](O)[C@H]3O)c(OC)c2)cc1OC [ARCTIIN],15,16,–,240,–,–,–,–
COc1ccc2cc3[n+](cc2c1OC)CCc1cc2c(cc1-3)OCO2.[Cl-] [BERBERINE CHLORIDE],110,0.68,–,74,inactive,Active,Active,inactive
COc1ccc2c(c1OC)CN1CCc3cc4c(cc3[C@@H]1C2)OCO4 [CANADINE],10,12,–,125,–,–,–,–
COc1ccc2c(c1OC)CN1CCc3cc4c(cc3C1=C2)OCO4 [DIHYDROBERBERINE],1.7,93,–,155,–,–,–,–
Nc1nc2c(ncn2COC(CO)CO)c(=O)[nH]1 [GANCICLOVIR],1100,0.91,970,–,–,–,–,–
COc1ccc(Cc2nccc3cc(OC)c(OC)cc23)cc1OC.Cl [PAPAVERINE HYDROCHLORIDE],29,21,–,610,–,–,–,–
